Laboratory results reported in ChEMBL document CHEMBL5380838, “Novel Aryl Sulfonamide Derivatives as NLRP3 Inflammasome Inhibitors for the Potential Treatment of Cancer” (J Med Chem, 2023).
Calls of active or inactive are those of the source. No cut-off for these calls is given here.

Tests used:
[1] = tested on: Mus musculus; assay: Antiinflammatory activity in LPS-induced C57BL/6 mouse assessed as reduction in IL-1beta production in plasma at 25 mg/kg, ip pretreated for 30 mins followed by LPS induction measured after 4 hrs by ELISA method; type: functional, organism-based; conditions: time 4.5 hrs
Method in brief: (§1)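 C57BL/6 mice given inhibitor 25 mg/kg IP (vehicle DMSO) 30 min before IP LPS 1 mg/kg; after 4 h, peritoneal exudate and blood collected, plasma from centrifugation 1000g 15 min 4 °C; IL-1β measured by ELISA; mean ± SEM of three independent experiments.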

[2] = tested on: THP-1; assay: Suppression of IL-1beta processing in LPS-treated human THP-1 cells at 1 to 1000 nM incubated for 30 mins followed by ATP stimulation for 1 hr by ELISA method; type: functional, cell-based; conditions: dose 1-1000 nM, time 90.0 min
[3] = Metabolic stability in mouse liver microsomes assessed as half life measured per mg protein at 1 uM measured upto 60 mins by LC-MS/MS analysis; type: ADME, Microsome
Method in brief: (§2)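 Pooled human or CD-1 male mouse liver microsomes at 0.5 mg/mL with test compound 1 µM in 50 mM phosphate pH 7.4 and 3 mM MgCl2, preincubated 10 min at 37 °C. Percent parent remaining vs 0 min measured by LC-MS/MS. Cli = k/microsomal conc. × 1000; mean ± SD, n = 2.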

[4] = Metabolic stability in human liver microsomes assessed as half life measured per mg protein at 1 uM measured upto 60 mins by LC-MS/MS analysis; type: ADME, Microsome; method in brief: as §2
[5] = tested on: THP-1; assay: Cytotoxicity against human THP-1 cells assessed as reduction in cell viability at 1 uM measured after 48 hrs by RealTime-Glo MT assay; type: toxicity, cell-based; conditions: thp-1, 48 h
Method in brief: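 THP-1 cells (10 × 10^4/well) treated with inhibitors at 1 µM and kept 48 h; RealTime-Glo reagent added, luminescence read every 12 h as a proxy for metabolically active cells; means of RLU ± SEM.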

[6] = tested on: B16-F10; assay: Effect on NLRP3 expression in cytosolic luciferase-transfected mouse B16-F10 cells xenografted in C57BL/6 mouse at 25 mg/kg, ip administered thrice weekly measured after 14 days by Western blot analysis; type: functional, organism-based; conditions: time 14.0 day
Method in brief: (§3)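 Tumors from luciferase-expressing B16-F10 grafts in C57BL/6 mice, dosed IP at 25 mg/kg thrice weekly (DMSO controls), were excised at endpoint and homogenized in sucrose/HEPES/IGEPAL lysis buffer. Lysates were western blotted and bands expressed as fold ratio over β-actin (n = 5).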

[7] = tested on: BMDM; assay: Effect on NLRP3-ASC interaction in LPS-treated mouse BMDM cells at 1 uM incubated for 30 mins followed by ATP stimulation for 1 hr by co-immunoprecipitation based Western blot analysis; type: functional, cell-based; conditions: time 90.0 min
Method in brief: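 BMDMs (1 × 10^7) primed with LPS 2 h, treated 1 µM compound 30 min, then ATP 1 h; lysed in HEPES/NaCl/glycerol/EDTA/0.5% Triton buffer with protease/phosphatase inhibitors; NLRP3–ASC co-immunoprecipitation, bait eluted in Laemmli buffer, western blot; representative of three independent experiments.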

[8] = tested on: THP-1; assay: Suppression of NLRP3 expression in LPS-treated human THP-1 cells at 1 to 1000 nM incubated for 30 mins followed by ATP stimulation for 1 hr […]; type: functional, cell-based; conditions: dose 1-1000 nM, time 90.0 min
[9] = tested on: B16-F10; assay: Effect on ASC expression in cytosolic luciferase-transfected mouse B16-F10 cells xenografted in C57BL/6 mouse at 25 mg/kg, ip administered thrice weekly measured after 14 days by Western blot analysis; type: functional, organism-based; conditions: time 14.0 day; method in brief: as §3
[10] = tested on: B16-F10; assay: Antitumor activity against cytosolic luciferase-transfected mouse B16-F10 cells xenografted in C57BL/6 mouse assessed as tumor reduction at 25 mg/kg, ip administered thrice weekly measured after 14 days by bioluminescence assay; type: functional, organism-based; conditions: time 14.0 day
Method in brief: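 Female C57BL/6 mice aged 6–8 weeks inoculated subcutaneously with 1 × 10^6 B16-F10 cells stably expressing cytosolic luciferase. From day 5, IP dosing of 25 mg/kg thrice weekly, DMSO for controls, five mice per group. Imaging after IP D-luciferin 150 mg/kg under 2.5% isoflurane, read after 15 min. Caliper volume = π/6 × a × b². Tumors excised day 14.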

[11] = tested on: BMDM; assay: Effect on ASC level in LPS-treated mouse BMDM cells at 1 uM incubated for 30 mins followed by ATP stimulation for 1 hr by Hoechst staining based microscopy; type: functional, cell-based; conditions: time 90.0 min
Method in brief: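 BMDMs primed with LPS 1 µg/mL for 2 h, given DMSO or compound 1 µM for 30 min, then 5 mM ATP for 1 h. Cells fixed in 4% PFA, permeabilized with 0.1% Triton X-100, stained with anti-ASC overnight at 4 °C plus fluorescent secondary, nuclei Hoechst 1 µM; confocal imaging with 63× oil objective.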

[12] = tested on: B16-F10; assay: Effect on total caspase-1 expression in cytosolic luciferase-transfected mouse B16-F10 cells xenografted in C57BL/6 mouse at 25 mg/kg, ip administered thrice weekly measured after 14 days by Western blot analysis; type: functional, organism-based; conditions: time 14.0 day; method in brief: as §3
[13] = tested on: Mus musculus; assay: Antiinflammatory activity in LPS-induced C57BL/6 mouse assessed as reduction in IL-1beta production in peritoneal exudate at 25 mg/kg, ip pretreated for 30 mins followed by LPS induction measured after 4 hrs by ELISA method; type: functional, organism-based; conditions: time 4.5 hrs; method in brief: as §1
[14] = tested on: BMDM; assay: Effect on AIM2 inflammasome activation in LPS-treated mouse BMDM cells assessed as IL-1beta release at 1 uM incubated for 30 mins followed by Poly (dA:dT) stimulation for 4 hrs by ELISA method; type: functional, cell-based; conditions: time 270.0 min
Method in brief: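 BMDMs primed with LPS 100 ng/mL for 3 h, then compound 1 µM in serum-free medium for 30 min, then poly(dA:dT) 1 µg/mL transfected with lipofectamine 2000 for 4 h; supernatant mouse IL-1β by ELISA.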

[15] = Metabolic stability in mouse liver microsomes assessed as intrinsic clearance measured per mg protein at 1 uM measured upto 60 mins by LC-MS/MS analysis; type: ADME, Microsome; conditions: read-out: CLH; method in brief: as §2
[16] = tested on: THP-1; assay: Suppression of pro-IL-1beta expression in LPS-treated human THP-1 cells at 1 to 1000 nM incubated for 30 mins followed by ATP stimulation for 1 hr […]; type: functional, cell-based; conditions: dose 1-1000 nM, time 90.0 min
[17] = tested on: BMDM; assay: Effect on NLRC4 inflammasome activation in LPS-treated mouse BMDM cells assessed as IL-1beta release at 1 uM incubated for 30 mins followed by Salmonella typhimurium flagellin stimulation for 2 hrs by ELISA method; type: functional, cell-based; conditions: time 150.0 min
Method in brief: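 BMDMs primed with LPS 100 ng/mL for 3 h, then compound 1 µM in serum-free medium for 30 min, then flagellin 100 ng/mL for 2 h; supernatant mouse IL-1β by ELISA.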

[18] = tested on: B16-F10; assay: Effect on cleaved caspase-1 expression in cytosolic luciferase-transfected mouse B16-F10 cells xenografted in C57BL/6 mouse at 25 mg/kg, ip administered thrice weekly measured after 14 days by Western blot analysis; type: functional, organism-based; conditions: time 14.0 day; method in brief: as §3
[19] = tested on: THP-1; assay: Suppression of ASC expression in LPS-treated human THP-1 cells at 1 to 1000 nM incubated for 30 mins followed by ATP stimulation for 1 hr […]; type: functional, cell-based; conditions: dose 1-1000 nM, time 90.0 min
Method in brief: (§4)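 PMA-differentiated THP-1 cells (1 × 10^6/well) primed with LPS 1 µg/mL for 3 h, then DMSO or compound in serum-free medium for 30 min, then 5 mM ATP for 1 h. RIPA lysates (20 µg) and concentrated supernatants run on SDS-PAGE and western blotted for NLRP3, ASC, caspase-1 and IL-1β, normalized to GAPDH; three independent experiments.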

[20] = tested on: B16-F10; assay: Antiproliferative activity against cytosolic luciferase-transfected mouse B16-F10 cells xenografted in C57BL/6 mouse assessed as effect on cell growth at 25 mg/kg, ip administered thrice weekly measured after 5 days; type: functional, organism-based; conditions: time 5.0 day
[21] = tested on: THP-1; assay: Suppression of caspase-1 p10 expression in LPS-treated human THP-1 cells at 1 to 1000 nM incubated for 30 mins followed by ATP stimulation for 1 hr […]; type: functional, cell-based; conditions: dose 1-1000 nM, time 90.0 min
[22] = tested on: B16-F10; assay: Antiproliferative activity against LPS-treated mouse B16-F10 cells co-cultured with mouse peritoneal macrophages assessed as decrease in cell growth at 1 uM incubated for 30 mins followed by ATP stimulation for 1 hr measured after 48 hrs by cell counting method; type: functional, cell-based; conditions: time 49.5 hrs
Method in brief: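 Transwell co-culture (0.4 µm pores), 48 h: peritoneal macrophages from C57BL/6 mice (2 × 10^5, lower well) primed with LPS 1 µg/mL 2 h, then DMSO or compound 1 µM 30 min, then ATP 1 h; B16-F10 cells (2 × 10^3) in upper insert; tumor cells removed after 48 h and counted by image-based cytometer.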

[23] = Metabolic stability in human liver microsomes assessed as intrinsic clearance measured per mg protein at 1 uM measured upto 60 mins by LC-MS/MS analysis; type: ADME, Microsome; conditions: read-out: CLH; method in brief: as §2
[24] = tested on: THP-1; assay: Suppression of caspase-1 expression in LPS-treated human THP-1 cells at 1 to 1000 nM incubated for 30 mins followed by ATP stimulation for 1 hr by […]; type: functional, cell-based; conditions: dose 1-1000 nM, time 90.0 min; method in brief: as §4
[25] = tested on: B16-F10; assay: Effect on pro-IL-1beta expression in cytosolic luciferase-transfected mouse B16-F10 cells xenografted in C57BL/6 mouse at 25 mg/kg, ip administered thrice weekly measured after 14 days by Western blot analysis; type: functional, organism-based; conditions: time 14.0 day; method in brief: as §3

In the case of `Nc1ccc(S(=O)(=O)N2Cc3ccccc3C[C@H]2C(=O)Nc2c3c(cc4c2CCC4)CCC3)cc1`, the Activity [1] is reported as “Active”, the Activity [2] is reported as “Active” and the half-life at 1 µM [3] is reported as 5.1 min. The half-life at 1 µM [4] was 48.3 min, the Activity [5] was “Non-Toxic” and the Activity [6] was “inactive”. The Activity [7] was “inactive”, the Activity [8] was “inactive” and the Activity [9] was “inactive”. The Activity [10] was “Active”, the Activity [11] was “inactive” and the Activity [12] was “inactive”. For the same compound, the Activity [13] was “Active”, the Activity [14] was “inactive” and the microsomal CLint at 1 µM [15] was 270 µL/min/mg. For the same compound, the Activity [16] was “inactive”, the Activity [17] was “inactive” and the Activity [18] was “inactive”. For the same compound, the Activity [19] was “inactive”, the Activity [20] was “inactive” and the Activity [21] was “Active”. For the same compound, the Activity [22] was “Active”, the microsomal CLint at 1 µM [23] was 28.7 µL/min/mg and the Activity [24] was “inactive”. The Activity [25] was “inactive”.
In the case of `Nc1ccc(S(=O)(=O)N[C@@H](Cc2ccc(O)cc2)C(=O)Nc2c3c(cc4c2CCC4)CCC3)cc1`, the Activity [1] is reported as “Active”, the Activity [2] is reported as “Active” and the half-life at 1 µM [3] is reported as 11.2 min. The half-life at 1 µM [4] was 46.2 min, the Activity [5] was “Non-Toxic” and the Activity [6] was “inactive”. For the same compound, the Activity [7] was “inactive”, the Activity [8] was “inactive” and the Activity [9] was “inactive”. For the same compound, the Activity [10] was “Active”, the Activity [11] was “inactive” and the Activity [12] was “inactive”. The Activity [13] was “Active”, the Activity [14] was “inactive” and the microsomal CLint at 1 µM [15] was 124 µL/min/mg. The Activity [16] was “inactive”, the Activity [17] was “inactive” and the Activity [18] was “inactive”. For the same compound, the Activity [19] was “inactive”, the Activity [20] was “inactive” and the Activity [21] was “Active”. For the same compound, the Activity [22] was “Active”, the microsomal CLint at 1 µM [23] was 31.9 µL/min/mg and the Activity [24] was “inactive”. For the same compound, the Activity [25] was “inactive”.
